ChEMBL document CHEMBL4196081, “Synthesis and antimycobacterial activity of 1-(β-d-Ribofuranosyl)-4-coumarinyloxymethyl- / -coumarinyl-1,2,3-triazole” (Eur J Med Chem, 2018)
In brackets after ≈: the same amount, converted by molar mass. Activity calls are given as the source filed them. No cut-off for these calls is given here.

Experiments:
[1] = Cytotoxicity against human THP1 cells assessed as cell viability at 4.68 ug/ml after 48 hrs by MTT assay relative to control; format: cell-based; conditions: THP-1 cells, read-out: Activity
Procedure, shortened: (§1)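 THP-1 cells (human monocytic line) seeded at 10^4 per well and adhered with phorbol myristate acetate (20 ng/mL). Then given fresh RPMI with 10% foetal calf serum and 2 mM L-glutamine, plus compound by serial double dilution (4.68–150 µg/mL), with DMSO and no-DMSO controls. Incubated 24 or 48 h at 37 °C, 5% CO2. MTT added for 4 h, formazan dissolved in DMSO, A540 read, percentage survival calculated.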

[2] = tested on: Mycobacterium tuberculosis; assay: Antimycobacterial activity against Mycobacterium tuberculosis H37Rv after 10 days by MABA; format: functional; conditions: 240 h
Procedure, shortened: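 MABA in 7H9 medium: log-phase culture passed through 8 µm filter, density set by OD600 and McFarland standards, 1 × 10^6 cells per well with drug dilutions; aerobic incubation 37 °C 10 days, then 0.02 % resazurin, overnight 37 °C. MIC = lowest concentration preventing blue-to-pink change. Triplicate; medium+inoculum and medium-only controls.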

[3] = tested on: Mycobacterium tuberculosis; assay: Antimycobacterial activity against MDR Mycobacterium tuberculosis isolate 591 after 15 days by MABA; format: functional; conditions: isolate 591, 360 h
Procedure, shortened: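 MABA in 7H9 medium on MDR clinical isolate 591: filtered single-cell suspension, 1 × 10^6 cells per well with drug dilutions, aerobic 37 °C; 0.02 % resazurin added on day 15, overnight 37 °C. MIC = lowest concentration preventing blue-to-pink change. Triplicate; medium+inoculum and medium-only controls.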

[4] = tested on: Mycobacterium tuberculosis; assay: Bactericidal activity against Mycobacterium tuberculosis H37Rv after 4 weeks by MABA; format: functional; conditions: 672 h
[5] = tested on: Mycobacterium tuberculosis; assay: Ratio of MBC to MIC for Mycobacterium tuberculosis H37Rv; format: functional
THP-1 = assay: Cytotoxicity against human THP1 cells assessed as growth inhibition after 24 to 48 hrs by MTT assay; format: cell-based; procedure, shortened: as §1
[6] = Selectivity index, ratio of IC50 for cytotoxicity against human THP1 cells to MIC for Mycobacterium tuberculosis H37Rv; format: toxicity, cell-based; conditions: THP-1 cells, read-out: Selectivity Index
Procedure, shortened: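 THP-1 cells, 10^4/well, adhered with PMA 20 ng/mL, in RPMI with 10 % FCS and 2 mM L-glutamine; exposed to 4.68–150 µg/mL for 24 and 48 h at 37 °C, 5 % CO2; MTT 4 h, formazan in DMSO, A540. Index = THP-1 IC50 divided by H37Rv MABA MIC.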

[7] = Cytotoxicity against human THP1 cells assessed as cell viability at 4.68 ug/ml after 24 hrs by MTT assay relative to control; format: cell-based; conditions: THP-1 cells, read-out: Activity; procedure, shortened: as §1
[8] = Cytotoxicity against human THP1 cells assessed as cell viability at 9.36 ug/ml after 24 hrs by MTT assay relative to control; format: cell-based; conditions: THP-1 cells, read-out: Activity; procedure, shortened: as §1
[9] = Cytotoxicity against human THP1 cells assessed as cell viability at 9.36 ug/ml after 48 hrs by MTT assay relative to control; format: cell-based; conditions: THP-1 cells, read-out: Activity; procedure, shortened: as §1
[10] = Cytotoxicity against human THP1 cells assessed as cell viability at 18.72 ug/ml after 24 hrs by MTT assay relative to control; format: cell-based; conditions: THP-1 cells, read-out: Activity; procedure, shortened: as §1
[11] = Cytotoxicity against human THP1 cells assessed as cell viability at 18.72 ug/ml after 48 hrs by MTT assay relative to control; format: cell-based; conditions: THP-1 cells, read-out: Activity; procedure, shortened: as §1
[12] = Cytotoxicity against human THP1 cells assessed as cell viability at 37.48 ug/ml after 24 hrs by MTT assay relative to control; format: cell-based; conditions: THP-1 cells, read-out: Activity; procedure, shortened: as §1
[13] = Cytotoxicity against human THP1 cells assessed as cell viability at 37.48 ug/ml after 48 hrs by MTT assay relative to control; format: cell-based; conditions: THP-1 cells, read-out: Activity; procedure, shortened: as §1
[14] = Cytotoxicity against human THP1 cells assessed as cell viability at 75 ug/ml after 24 hrs by MTT assay relative to control; format: cell-based; conditions: THP-1 cells, read-out: Activity; procedure, shortened: as §1
[15] = Cytotoxicity against human THP1 cells assessed as cell viability at 75 ug/ml after 48 hrs by MTT assay relative to control; format: cell-based; conditions: THP-1 cells, read-out: Activity; procedure, shortened: as §1
[16] = Cytotoxicity against human THP1 cells assessed as cell viability at 150 ug/ml after 24 hrs by MTT assay relative to control; format: cell-based; conditions: THP-1 cells, read-out: Activity; procedure, shortened: as §1
[17] = Cytotoxicity against human THP1 cells assessed as cell viability at 150 ug/ml after 48 hrs by MTT assay relative to control; format: cell-based; conditions: THP-1 cells, read-out: Activity; procedure, shortened: as §1
[18] = target: DNA gyrase subunit B (Escherichia coli) (UniProt P0AES6); assay: Inhibition of Escherichia coli DNA gyrase-B at 0.66 to 100 uM using relaxed pUC19 DNA as substrate after 1 hr by bromophenol blue dye based agarose gel electrophoresis method
Procedure, shortened: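 E. coli DNA gyrase, 1 unit, with 0.3 µg relaxed pUC19 plasmid in 1X gyrase assay buffer. Compound added as 0.2 µL from 100 µM stock; ciprofloxacin positive control, DMSO solvent control. Incubated 37 °C for 1 h, stopped with 50% glycerol/0.25% bromophenol blue. Run on 1% agarose in 0.5X TBE pH 8.3, 16 h at 30 mA, ethidium bromide stained, UV visualised for supercoiling.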

SMILES | MIC [2] | MIC [3] | MBC [4] | Ratio [5] | other results
O=c1cc(-c2ccccc2)c2ccc(-c3cn([C@@H]4O[C@H](CO)[C@@H](O)[C@H]4O)nn3)cc2o1 | 14.2 µM (≈ 5.98 µg/mL) | 18.9 µM (≈ 7.96 µg/mL) | 28.5 µM (≈ 12 µg/mL) | 2 | viability at 48 h, 4.68 ug/ml [1]: 96%; IC50 (THP-1): > 355 µM; selectivity ratio [6]: 25; viability at 24 h, 4.68 ug/ml [7]: 100%; viability at 24 h, 9.36 ug/ml [8]: 94%; viability at 48 h, 9.36 ug/ml [9]: 94%; viability at 24 h, 18.72 ug/ml [10]: 84%; viability at 48 h, 18.72 ug/ml [11]: 83%; viability at 24 h, 37.48 ug/ml [12]: 70%; viability at 48 h, 37.48 ug/ml [13]: 70%; viability at 24 h, 75 ug/ml [14]: 68%; viability at 48 h, 75 ug/ml [15]: 63%; viability at 24 h, 150 ug/ml [16]: 65%; viability at 48 h, 150 ug/ml [17]: 62%
Cc1cc(=O)oc2cc(-c3cn([C@@H]4O[C@H](COC(=O)c5ccccc5)[C@@H](OC(=O)c5ccccc5)[C@H]4OC(=O)c4ccccc4)nn3)ccc12 | 11.9 µM (≈ 7.99 µg/mL) | 29.8 µM (≈ 20 µg/mL) | 26.8 µM (≈ 18 µg/mL) | 2.25 | –
Cc1cc(=O)oc2cc(OCc3cn([C@@H]4O[C@H](COC(=O)c5ccccc5)[C@@H](OC(=O)c5ccccc5)[C@H]4OC(=O)c4ccccc4)nn3)ccc12 | 8.5 µM (≈ 5.96 µg/mL) | 11.4 µM (≈ 8 µg/mL) | 17.1 µM (≈ 12 µg/mL) | 2 | –
O=C(OC[C@H]1O[C@@H](n2cc(-c3ccc4ccc(=O)oc4c3)nn2)[C@H](OC(=O)c2ccccc2)[C@@H]1OC(=O)c1ccccc1)c1ccccc1 | 15.2 µM (≈ 10 µg/mL) | 30.4 µM (≈ 20 µg/mL) | 30.4 µM (≈ 20 µg/mL) | 2 | –
O=C(OC[C@H]1O[C@@H](n2cc(-c3ccc4c(-c5ccccc5)cc(=O)oc4c3)nn2)[C@H](OC(=O)c2ccccc2)[C@@H]1OC(=O)c1ccccc1)c1ccccc1 | 10.9 µM (≈ 8 µg/mL) | 13.6 µM (≈ 9.98 µg/mL) | 24.5 µM (≈ 18 µg/mL) | 2.25 | –
Cc1cc(=O)oc2cc(-c3cn([C@@H]4O[C@H](COC(=O)c5ccccc5)[C@@H](OC(=O)c5ccccc5)[C@H]4OC(=O)c4ccccc4)nn3)c(Cl)cc12 | 14.2 µM (≈ 10 µg/mL) | 14.2 µM (≈ 10 µg/mL) | 25.5 µM (≈ 18 µg/mL) | 1.8 | –
[H]/N=C(/N)N[C@H]1[C@H](O)[C@@H](O)[C@H](O[C@@H]2O[C@@H](C)[C@](O)(C=O)[C@H]2O[C@@H]2O[C@@H](CO)[C@H](O)[C@@H](O)[C@@H]2NC)[C@@H](N/C(N)=N\[H])[C@@H]1O [STREPTOMYCIN] | 0.43 µM (≈ 0.25 µg/mL) | 69 µM (≈ 40.1 µg/mL) | – | – | viability at 48 h, 4.68 ug/ml [1]: 90%; IC50 (THP-1): > 258 µM; selectivity ratio [6]: 600; viability at 24 h, 4.68 ug/ml [7]: 100%; viability at 24 h, 9.36 ug/ml [8]: 99%; viability at 48 h, 9.36 ug/ml [9]: 86%; viability at 24 h, 18.72 ug/ml [10]: 98%; viability at 48 h, 18.72 ug/ml [11]: 84%; viability at 24 h, 37.48 ug/ml [12]: 89%; viability at 48 h, 37.48 ug/ml [13]: 77%; viability at 24 h, 75 ug/ml [14]: 80%; viability at 48 h, 75 ug/ml [15]: 69%; viability at 24 h, 150 ug/ml [16]: 75%; viability at 48 h, 150 ug/ml [17]: 55%
O=c1ccc2ccc(-c3cn([C@@H]4O[C@H](CO)[C@@H](O)[C@H]4O)nn3)cc2o1 | 28.9 µM (≈ 9.98 µg/mL) | 28.9 µM (≈ 9.98 µg/mL) | 46.3 µM (≈ 16 µg/mL) | 1.6 | –
Cc1cc(=O)oc2cc(OCc3cn([C@@H]4O[C@H](COC(=O)c5ccccc5)[C@@H](OC(=O)c5ccccc5)[C@H]4OC(=O)c4ccccc4)nn3)c(Cl)cc12 | 13.5 µM (≈ 9.94 µg/mL) | 20.4 µM (≈ 15 µg/mL) | 27.2 µM (≈ 20 µg/mL) | 2 | –
CC[C@@H](CO)NCCN[C@@H](CC)CO [ETHAMBUTOL] | 9.7 µM (≈ 1.98 µg/mL) | 73.4 µM (≈ 15 µg/mL) | – | – | –
Cc1cc(=O)oc2cc(OCc3cn([C@@H]4O[C@H](CO)[C@@H](O)[C@H]4O)nn3)c(Cl)cc12 | 18.9 µM (≈ 8.01 µg/mL) | 18.9 µM (≈ 8.01 µg/mL) | 37.7 µM (≈ 16 µg/mL) | 2 | –
O=c1ccc2ccc(OCc3cn([C@@H]4O[C@H](CO)[C@@H](O)[C@H]4O)nn3)cc2o1 | 10.6 µM (≈ 3.98 µg/mL) | 15.9 µM (≈ 5.97 µg/mL) | 26.6 µM (≈ 9.98 µg/mL) | 2.5 | viability at 48 h, 4.68 ug/ml [1]: 89%; IC50 (THP-1): > 400 µM; selectivity ratio [6]: 37.7; viability at 24 h, 4.68 ug/ml [7]: 100%; viability at 24 h, 9.36 ug/ml [8]: 91%; viability at 48 h, 9.36 ug/ml [9]: 86%; viability at 24 h, 18.72 ug/ml [10]: 89%; viability at 48 h, 18.72 ug/ml [11]: 84%; viability at 24 h, 37.48 ug/ml [12]: 86%; viability at 48 h, 37.48 ug/ml [13]: 63%; viability at 24 h, 75 ug/ml [14]: 68%; viability at 48 h, 75 ug/ml [15]: 59%; viability at 24 h, 150 ug/ml [16]: 60%; viability at 48 h, 150 ug/ml [17]: 55%
Cc1cc(=O)oc2cc(-c3cn([C@@H]4O[C@H](CO)[C@@H](O)[C@H]4O)nn3)c(Cl)cc12 | 30.5 µM (≈ 12 µg/mL) | 25.4 µM (≈ 10 µg/mL) | – | – | –
CO[C@H]1/C=C/O[C@@]2(C)Oc3c(C)c(O)c4c(O)c(c(/C=N/N5CCN(C)CC5)c(O)c4c3C2=O)NC(=O)/C(C)=C\C=C\[C@H](C)[C@H](O)[C@@H](C)[C@@H](O)[C@@H](C)[C@H](OC(C)=O)[C@@H]1C [RIFAMPIN] | 0.02 µM (≈ 0.0165 µg/mL) | 152 µM (≈ 125 µg/mL) | – | – | –
O=C(O)c1cn(C2CC2)c2cc(N3CCNCC3)c(F)cc2c1=O | – | – | – | – | inhibition [18]: Active
O=C(OC[C@H]1O[C@@H](n2cc(COc3ccc4ccc(=O)oc4c3)nn2)[C@H](OC(=O)c2ccccc2)[C@@H]1OC(=O)c1ccccc1)c1ccccc1 | 11.6 µM (≈ 7.98 µg/mL) | 14.5 µM (≈ 9.97 µg/mL) | 26.2 µM (≈ 18 µg/mL) | 2.25 | –
